The results in this text go back to ChEMBL document CHEMBL2021780, “Antineoplastic agents. 548. Synthesis of iodo- and diiodocombstatin phosphate prodrugs” (J Nat Prod, 2012).

Molecules are shown by their SMILES. Calls of active or inactive are those of the source. No cut-off for these calls is given here.

For data set [1], the system named is HUVEC. As to the kind of experiment: Antiangiogenic activity in HUVEC assessed as reduction of number of junctions at 0.001 ug/ml after 24 hrs by matrigel assay relative to control. The class given is functional. The settings on record: Homo sapiens. In short, it runs like this:
(§1)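 Commercial HUVECs grown in EGM-2 were seeded at 2 × 10⁵ cells/mL onto Matrigel, which had been polymerized 15 min at rt and then 30 min at 37 °C, per NCI DTP protocol. Compound was added and cells were incubated 24 h, then imaged by inverted microscopy. Cord length and junction number were scored against untreated control on a scale from − (none) to +++ (same as control), with ++ = 50% of control.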

The test system of data set [2] is HUVEC. As to the kind of experiment: Antiangiogenic activity in HUVEC assessed as reduction of cord length at 1 ug/ml after 24 hrs by matrigel assay relative to control. The format is functional, cell-based. The following applies: Homo sapiens. The method in brief: as §1
In data set [3] the test system is HUVEC. As to the kind of experiment: Antiangiogenic activity in HUVEC assessed as reduction of number of junctions at 0.1 ug/ml after 24 hrs by matrigel assay relative to control. The class given is functional, cell-based. The following applies: Homo sapiens. In short, it runs like this: as §1
The test system of data set [4] is HUVEC. The data set is described as follows: Antiangiogenic activity in HUVEC assessed as reduction of cord length at 0.1 ug/ml after 24 hrs by matrigel assay relative to control. The class given is functional, cell-based. The following applies: Homo sapiens. In short, it runs like this: as §1
The test system of data set [5] is HUVEC. As to the kind of experiment: Antiangiogenic activity in HUVEC assessed as reduction of number of junctions at 1 ug/ml after 24 hrs by matrigel assay relative to control. The format is functional, cell-based. The following applies: Homo sapiens. In short, it runs like this: as §1
The test system of data set [6] is HUVEC. As to the kind of experiment: Antiangiogenic activity in HUVEC assessed as reduction of cord length at 0.001 ug/ml after 24 hrs by matrigel assay relative to control. The class given is functional. The following applies: Homo sapiens. In short, it runs like this: as §1
A further data set deals with DU-145. As to the kind of experiment: Growth inhibition of human DU145 cells after 48 hrs by sulforhodamine B assay. The class given is functional. The settings on record: DU-145, 48 h. In short, it runs like this:
(§2)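 NCI sulforhodamine B assay. Cells were seeded in 5% FBS/RPMI-1640 and incubated 24 h. Serial compound dilutions were then added for 48 h. Cells were fixed with trichloroacetic acid, stained with SRB and read by microplate reader. GI50 is the concentration giving 50% reduction in net protein increase, calculated from optical density data.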

In data set [7] the test system is HUVEC. As to the kind of experiment: Antiangiogenic activity in HUVEC assessed as cell growth at 0.001 ug/ml after 24 hrs by sulforhodamine B assay relative to control. The format is functional, Homo sapiens.
The next data set concerns MCF7. As to the kind of experiment: Growth inhibition of human MCF7 cells after 48 hrs by sulforhodamine B assay. The format is functional. The settings on record: MCF7, 48 h. The method in brief: as §2
In general terms: In SRB staining, fixed cells bind dye roughly in proportion to their protein.

The test system of data set [8] is HUVEC. As to the kind of experiment: Antiangiogenic activity in HUVEC assessed as cell growth at 0.01 ug/ml after 24 hrs by sulforhodamine B assay relative to control. The format is functional, Homo sapiens.
The test system of data set [9] is HUVEC. The data set is described as follows: Antiangiogenic activity in HUVEC assessed as cell growth inhibition after 48 hrs by sulforhodamine B assay. The format is functional, cell-based. The following applies: Homo sapiens. The method in brief:
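HUVECs were grown in EGM-2 medium and tested with the standard SRB growth assay following NCI Developmental Therapeutics Program Matrigel antiangiogenesis protocols. IC50 (concentration causing 50% inhibition) was calculated from plotted data.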

The test system of a further data set is P388. As to the kind of experiment: Growth inhibition of mouse P388 cells after 48 hrs by Z1 Beckman/Coulter particle counter analysis. The format is functional. The settings on record: P388, 48 h, read-out: ED50 (the source's name). The method in brief: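 Mouse P388 leukemia cells were incubated 24 h in 10% horse serum/Fisher medium, then exposed 48 h to serial compound dilutions. ED50 was calculated from cell counts on a Coulter Z1 particle counter.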

Data set [10] can be described thus: Inhibition of purified tubulin assembly after 20 mins. In short, it runs like this: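 Purified tubulin at 10 μM in 0.8 M monosodium glutamate (pH 6.6), 0.4 mM GTP and 4% (v/v) DMSO, with varying compound concentrations. Extent of assembly was measured after 20 min at 30 °C.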
In a further data set the test system is KM-20L2. As to the kind of experiment: Growth inhibition of human KM20L2 cells after 48 hrs by sulforhodamine B assay. The class given is functional. The settings on record: KM-20L2, 48 h. The method in brief: as §2
The next data set deals with NCI-H460. The data set is described as follows: Growth inhibition of human NCI-H460 cells after 48 hrs by sulforhodamine B assay. The class given is functional. The settings on record: NCI-H460, 48 h. The method in brief: as §2
Data set [11] in a line: Solubility of the compound in water. The class given is physicochemical. The following applies: buffer. The method in brief: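 Solubility expressed as amount dissolving in 1 mL H₂O at 25 °C.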
The test system of data set [12] is HUVEC. The data set is described as follows: Antiangiogenic activity in HUVEC assessed as cell growth at 0.0001 ug/ml after 24 hrs by sulforhodamine B assay relative to control. The class given is functional, Homo sapiens.
The next data set concerns BXPC-3. The data set is described as follows: Growth inhibition of human BxPC3 cells after 48 hrs by sulforhodamine B assay. The settings on record: BXPC-3, 48 h. The class given is functional. The method in brief: as §2
Data set [13] has as its system HUVEC. The data set is described as follows: Antiangiogenic activity in HUVEC assessed as cell growth at 0.1 ug/ml after 24 hrs by sulforhodamine B assay relative to control. The format is functional, Homo sapiens.
In the next data set the test system is SF-268. As to the kind of experiment: Growth inhibition of human SF268 cells after 48 hrs by sulforhodamine B assay. The class given is functional. The settings on record: SF-268, 48 h. In short, it runs like this:
as §2

Data set [14] deals with HUVEC. The data set is described as follows: Antiangiogenic activity in HUVEC assessed as reduction of number of junctions at 0.01 ug/ml after 24 hrs by matrigel assay relative to control. Further details: scale not given: the % may be the effect or the level left. The format is functional, Homo sapiens. The method in brief:
as §1

The next data set relates to SW-1736. The data set is described as follows: Growth inhibition of human SW1736 cells after 48 hrs by sulforhodamine B assay. The class given is functional. The following applies: SW-1736, 48 h.
A further data set has as its system SK-N-SH. As to the kind of experiment: Growth inhibition of human SK-N-SH cells after 48 hrs by sulforhodamine B assay. The class given is functional. The method in brief: as §2
The next data set relates to Neisseria gonorrhoeae. The data set is described as follows: Antibacterial activity against Neisseria gonorrhoeae ATCC 49226 by broth microdilution method. The class given is functional. The method in brief:
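Broth microdilution followed NCCLS standard methods. Compounds were reconstituted in sterile DMSO and diluted in the appropriate medium immediately before testing. MIC was taken as the lowest concentration giving no visible growth (optically clear). Assays were repeated on separate days.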
On the technique in general: Dilution methods test growth across graded concentrations, often in twofold steps.

In the next data set the test system is SK-N-AS. As to the kind of experiment: Growth inhibition of human SK-N-AS cells after 48 hrs by sulforhodamine B assay. The format is functional. The method in brief: as §2
The nature of data set [15]: Growth inhibition of human KAT4 cells after 48 hrs by sulforhodamine B assay. The format is functional. The settings on record: KAT-4, 48 h.
For another data set, the system named is IMR-32. As to the kind of experiment: Growth inhibition of human IMR32 cells after 48 hrs by sulforhodamine B assay. The following applies: IMR-32, 48 h. The format is functional. In short, it runs like this: as §2
For data set [16], the system named is HUVEC. The data set is described as follows: Antiangiogenic activity in HUVEC assessed as reduction of cord length at 0.01 ug/ml after 24 hrs by matrigel assay relative to control. The class given is functional, Homo sapiens. Further details: scale not given: the % may be the effect or the level left. In short, it runs like this: as §1
[17] abbreviates: Homo sapiens, HUVEC, 24 h, read-out: Activity.

As for `COc1ccc(/C=C\c2cc(I)c(OC)c(I)c2)cc1OP(=O)(O)O`, the outcome in the data set on HUVEC [1] and with HUVEC [6] was inactive. The outcome in the data set on HUVEC [2], with HUVEC [3], with HUVEC [4] and with HUVEC [5] was Active.
In the case of `COc1ccc(/C=C\c2cc(I)c(OC)c(OC)c2)cc1OP(=O)([O-])[O-].[Na+].[Na+]`, the GI50 in the data set with DU-145 is 0.011 µg/mL; in the data set on MCF7, 0.018 µg/mL; in the data set with KM-20L2, over 1 µg/mL; in the data set on NCI-H460, 0.017 µg/mL; in the data set with BXPC-3, 0.469 µg/mL; in the data set with SF-268 it was 0.018 µg/mL. Moreover, the Activity with HUVEC [7] came to 5%; in the data set with HUVEC [8], 14%; in the data set with HUVEC [12], 104%. Further, the IC50 with HUVEC [9] was 0.00035 µg/mL; in data set [10], over 40 µM. Besides, the EC50 with P388 came out at 0.002 µg/mL. In [11], this compound yielded a solubility of 2 mg/mL. Also, the growth at 0.1 µg/mL in the data set with HUVEC [13] (setting [17]) stood at 7%.
Take `COc1ccc(/C=C\c2cc(I)c(OC)c(I)c2)cc1OP(=O)([O-])[O-].[K+].[K+]`: the Activity in the data set with HUVEC [14] is on record as 75%; with HUVEC [8], 33%; with HUVEC [16], 75%; in the data set with HUVEC [13], 15%. In addition, the GI50 is over 10 µg/mL in the data set on SW-1736; 0.0075 µg/mL in the data set with SK-N-SH; 0.028 µg/mL in the data set with DU-145; 0.002 µg/mL in the data set with SK-N-AS; 0.38 µg/mL in [15]; 0.05 µg/mL with MCF7. Further, the GI50 with NCI-H460 turned out to be 0.046 µg/mL; with IMR-32, 0.081 µg/mL; in the data set on BXPC-3 it was 0.44 µg/mL; with SF-268, 0.053 µg/mL. The MIC against Neisseria gonorrhoeae is under 0.5 µg/mL. Further, the growth at 0.001 µg/mL in the data set on HUVEC [7] (setting [17]) turned out to be 88%. Also, in the data set with HUVEC [9], the IC50 came to 0.0049 µg/mL. In the data set on P388, the EC50 was 0.0034 µg/mL. In [11], this compound gave a solubility of 22 mg/mL. In addition, the growth at 0.0001 µg/mL with HUVEC [12] (setting [17]) was found to be 96%.

The GI50 is the concentration giving 50% growth inhibition. The IC50 is the midpoint of a concentration-inhibition curve. For orientation: solubility means the concentration that dissolves in the medium under given conditions. As a reminder, the MIC is the least concentration at which growth counts as inhibited.
